# Sampled rows, rich in hits. Any-hit rate of the full collection: about 2.6%.
# MEKK2 mut-MEK5: MEK5 binding signal on mutant MEKK2 PB1, primary screen, biochemical, multiplex bead flow cytometry, Alexa488-MEK5; Alexa488-MEK5 binding to MEKK2 mutant; percent response, % at 10 µM; 290,000 compounds, 0.35% hits; AID 1530, 2009; in the data active means percent response above about 24%, passing the limit was not always enough
# Lipid droplet: inhibitors of hepatocyte lipid droplet formation, primary screen, imaging, high-throughput imaging, BODIPY stain; 240,000 compounds, 0.4% hits; inhibition, % at 6.5 µM; AML12 mouse hepatocytes, oleate lipid droplets;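 active means lipid droplet intensity inhibited by at least 50%, with more than 500 cells counted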
#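 Technique: fluorescence imaging, 20x objective, two fields per well / Assay system: AML12 hepatocytes (mouse) / Measure: % inhibition of lipid droplet signal / Doses: 6.5 µM single-point dosing / Incubation: overnight exposure / Reagent: 100 µM oleic acid challenge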
# MEKK3 PB1 HTS: modulators of MEKK3-MEK5 PB1 binding, primary screen, biochemical, wildtype MEKK3, multiplex bead flow cytometry, Alexa488-MEK5 | binding response (% of control), % at 10 µM | Mitogen-activated protein kinase kinase kinase 3 (Homo sapiens), Q99759 | 290,000 compounds, 1.4% hits | bead-based flow cytometry, Alexa488-MEK5 binding to MEKK3; actives lie on both sides; 0 = blocked by unlabeled MEK5, 100 = vehicle | AID 1529, 2009;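 active means binding response more than 3 SD above or below the average of its plate-row segment, actives on both sides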;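 further: Alexa488 bead fluorescence after subtracting the streptavidin-only scavenger bead signal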
# Target sequence (Q99759 whole entry, looked up): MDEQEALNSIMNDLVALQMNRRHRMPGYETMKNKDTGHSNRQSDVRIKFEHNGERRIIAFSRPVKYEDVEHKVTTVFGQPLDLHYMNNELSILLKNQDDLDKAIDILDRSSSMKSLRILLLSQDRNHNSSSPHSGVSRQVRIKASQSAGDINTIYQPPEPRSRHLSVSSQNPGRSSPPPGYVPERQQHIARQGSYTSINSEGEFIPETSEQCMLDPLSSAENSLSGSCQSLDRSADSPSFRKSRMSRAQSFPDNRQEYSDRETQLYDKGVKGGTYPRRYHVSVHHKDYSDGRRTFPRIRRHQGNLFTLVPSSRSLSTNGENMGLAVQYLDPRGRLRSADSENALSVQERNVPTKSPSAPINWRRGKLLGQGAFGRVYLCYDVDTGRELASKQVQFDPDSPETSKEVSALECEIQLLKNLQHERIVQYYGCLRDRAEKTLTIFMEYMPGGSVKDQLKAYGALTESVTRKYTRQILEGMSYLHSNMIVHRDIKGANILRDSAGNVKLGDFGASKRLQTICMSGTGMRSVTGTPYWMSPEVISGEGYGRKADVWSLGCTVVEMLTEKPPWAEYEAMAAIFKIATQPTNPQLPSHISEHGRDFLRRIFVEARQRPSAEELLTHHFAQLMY
# MEKK2 WT-MEK5: modulators of MEK5 binding to wildtype MEKK2, primary screen, biochemical, multiplex bead flow cytometry, Alexa488-MEK5; Alexa488-MEK5 binding to MEKK2 WT; actives lie on both sides; binding response (% of control), % at 10 µM; 290,000 compounds, 1.1% hits; in the data active means binding response below about 67% or above about 130%
# Hep lipid conf: hepatocyte lipid droplet accumulation inhibitors, confirmation, imaging, AML12 mouse hepatocytes, single concentration, high-content. inhibition, % at 5.2 µM. shares compounds with Lipid droplet. BODIPY lipid droplet imaging; droplets induced with 100 µM oleic acid. 870 compounds, 65% hits;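 active means inhibition of lipid droplet metric at least 50%, with more than 300 cells in each of four replicates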;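 further: plate controls were DMSO with oleic acid for no effect and 5 µM Triacsin-C for full effect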
# AML12 tox img: AML12 hepatocyte cytotoxicity, counter-screen for hepatic lipid droplet formation project, imaging, DAPI nuclear morphology imaging; shares compounds with Lipid droplet; AML12 mouse hepatocytes; active compounds read high; cells fed 100 µM oleate overnight; z-score at 5 µM; 870 compounds, 3% hits; AID 463200, 2010; in the data active means z-score above about 6.3;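 further: compound exposure lasted overnight at 37 °C before fixation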
# AML12 tox ATP: AML12 hepatocyte cytotoxicity, confirmation, cytotoxicity control for hepatic lipid droplet formation project, cell-based, single concentration | cytotoxicity, % at 50 µM | AML12 mouse hepatocyte viability, ATP luminescence; cells loaded with 100 µM oleic acid | 530 tested, under 10 active | shares compounds with Lipid droplet;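 active means cytotoxicity above 50% in each of four replicates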;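 further: compound exposure lasted overnight at 37 °C before the ATP read; 0% = DMSO-treated cells and 100% = wells with no cells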
# Active calls of the source: *; . = not tested or not shown; [ ] = remark or other dose.
SMILES,MEKK2 mut-MEK5,Lipid droplet,MEKK3 PB1 HTS,MEKK2 WT-MEK5,Hep lipid conf,AML12 tox img,AML12 tox ATP
COc1ccc(CCNC(=O)CCOc2cc(C)ccc2C)cc1OC,4.0,67.6*,100.0,106.0,90.8*,-0.0917,12.2
Cc1cc(-c2ccc(C(C)C)c(S(=O)(=O)N3CCN(c4ccccn4)CC3)c2)on1,-6.0,-2.6,100.0,100.0,.,.,.
COc1c(C)cc(Br)cc1C(=O)Nc1cccc(NC(=O)c2ccco2)c1,2.0,59.5*,97.0,97.0,97.3*,0.257,0.9
COc1ccc(N(CC(=O)NCc2ccccc2)C(=O)Cn2nnc(-c3ccccc3F)n2)cc1OC,5.0,-0.3,102.0,102.0,.,.,.
CC(C)[C@H](NC(=O)c1ccco1)C(=O)N(C)Cc1ccc(C(F)(F)F)cc1,2.0,-18.5,99.0,100.0,.,.,.
Cc1ccc(-n2nc3c(=O)n(CC(=O)NCCCc4ccccc4)nc(C)c3c2C)cc1,-3.0,65.0*,101.0,96.0,81.3*,-0.421,26.6
O=C(O)c1ccc([N+](=O)[O-])c(CS(=O)(=O)c2ccccc2)c1,11.0,.,106.0,105.0,.,.,.
CCCn1c2ccccc2c2nnc(SCc3[nH]c(=O)[nH]c3C(=O)CCCCC(=O)OCC)nc21,8.0,12.1,100.0,107.0,.,.,.
c1ccc(Oc2cccc(CN3CCCCC3)c2)cc1,-6.0,56.2*,87.0,87.0,-4.3,0.104,.
CCN(CC(=O)Nc1ccc(NC(C)=O)cc1)C(=O)Cc1cccc2ccccc12,0.0,21.3,98.0,102.0,.,.,.
CCC1(c2ccccc2)NC(=O)N(CC(=O)N(C)Cc2c(F)cccc2Cl)C1=O (configuration not stated),1.0,81.2*,98.0,98.0,99.0*,0.204,14.0
Cc1nc(Nc2ccc(O)cc2)c2c3c(sc2n1)CCCC3,-4.0,60.3*,92.0,85.0,75.2*,-0.144,.
CC1(C)SC(=S)N(NC(=O)Nc2ccccc2)C1N(O)C(=O)Nc1ccccc1 (configuration not stated),1.0,.,103.0,96.0,.,.,.
Cc1cc(C(c2ccc(O)cc2)c2cc(C)c(O)cc2C)c(C)cc1O,3.0,56.4*,113.0,107.0,21.5,-0.959,.
COc1ccc(S(=O)(=O)N(CC(=O)N2CCCCCC2)c2ccccc2OC)cc1,-4.0,58.0*,104.0,98.0,-11.8,-1.35,.
NS(=O)(=O)c1ccc(CCNC(=O)CSc2ccc(Cl)cc2)cc1,12.0,4.3,103.0,114.0,.,.,.
Cc1[nH]n(-c2ccccc2)c(=O)c1N=Nc1cccc(Cl)c1,3.0,63.7*,106.0,103.0,100.6*,-0.0574,0.4
C[C@H](NC(=O)C1CCN(S(=O)(=O)c2ccccc2)CC1)C(=O)NCc1ccc(F)cc1,2.0,-5.6,104.0,102.0,.,.,.
COc1ccccc1N1CCN(C(=O)Cn2ncc3c([nH]c4ccccc43)c2=O)CC1,5.0,52.4*,102.0,101.0,70.8*,-1.48,7.6
COc1ccc(CCN2C(=O)CC(N3CCOCC3)C2=O)cc1OC (configuration not stated),7.0,51.3*,104.0,103.0,25.4,-0.31,.
CCc1c(C#N)c(SCCC(=O)Nc2cccc(OC)c2)nc2c1C(=O)CC(C)(C)C2,0.0,58.5*,103.0,98.0,101.4*,0.694,3.4
CC1Cc2ccccc2N1S(=O)(=O)c1cccc(C(=O)NCCCO)c1 (configuration not stated),17.0,.,112.0,109.0,.,.,.
CCOc1cccc(CNCCO)c1OCc1ccc(Cl)cc1Cl,19.0,-5.8,98.0,115.0,.,.,.
CCCS(=O)(=O)c1nc(S(=O)(=O)c2ccc(C)cc2)c(NCCCN2CCCC2=O)s1,4.0,-13.1,101.0,102.0,.,.,.
N/C(Cc1cccc2ccccc12)=N\OC(=O)c1cccs1,0.0,6.6,103.0,100.0,.,.,.
SMILES,MEKK2 mut-MEK5,Lipid droplet,MEKK3 PB1 HTS,MEKK2 WT-MEK5,Hep lipid conf,AML12 tox img,AML12 tox ATP
CCCCOc1ccc(C(C)NC(=O)CCS(=O)(=O)Cc2ccc(C)cc2)cc1 (configuration not stated),0.0,51.8*,116.0,104.0,103.0*,-0.154,.
CC(C)C(=O)N(Nc1nc2ccccc2s1)C(=O)C(C)C,0.0,72.0*,103.0,101.0,70.0*,0.0559,8.0
Cc1ccc(C(=O)CC2(O)C(=O)N(CCc3ccccc3)c3ccc(Br)cc32)o1 (configuration not stated),10.0,53.4*,110.0,106.0,82.8*,-0.621,4.3
COCCn1c(SCC(=O)Nc2ccc(OC)cc2)nnc1-c1ccoc1C,-3.0,-3.4,105.0,98.0,.,.,.
CCC[C@@H]1C[C@@H](C(=O)NC(C(C)Cl)[C@H]2O[C@H](SC)[C@H](O)[C@@H](O)[C@H]2O)N(C)C1 (some centres not stated),5.0,12.0,103.0,104.0,.,.,.
CC(C)S(=O)(=O)c1csc(NC(=O)Nc2cc(Cl)ccc2Cl)c1Cl,-9.0,-4.7,95.0,96.0,.,.,.
Cc1cc(NC(=O)CCC(=O)N(c2ccccc2)C(C(=O)NC2CCCC2)c2ccccc2F)no1 (configuration not stated),-2.0,-0.7,101.0,96.0,.,.,.
O=C(O)c1cc(-c2ccccc2)n(-c2ccccc2)n1,2.0,.,103.0,107.0,.,.,.
Cc1c(S(=O)(=O)c2ccccn2)c(N)n(Cc2ccccc2)c1C,-4.0,60.9*,91.0,91.0,7.9,-0.607,.
O=C(CSc1nnc(CNC(=O)c2c(F)cccc2F)o1)NCc1ccccc1Cl,4.0,-7.7,102.0,106.0,.,.,.
O=C(c1ccc(S(=O)(=O)Nc2cccc(C(F)(F)F)c2)cc1)N1CCOCC1,4.0,58.1*,100.0,103.0,90.2*,0.612,17.6
Cc1cccc(NC(=O)c2nc[nH]c2C(=O)NCC(=O)OC(C)(C)C)c1,3.0,52.4*,72.0,74.0,7.8,0.556,.
CCCCSCCCNC(=O)c1ccc2c(c1)N(CC)C(=O)c1ccccc1S2=O (configuration not stated),8.0,60.0*,105.0,108.0,88.4*,0.0529,14.5
Oc1c(/C=C/C=C/C=Nc2ccccc2)sc(=S)n1Cc1ccccc1,0.0,74.3*,21.0*[inhibitor],.,75.7*,0.807,27.7
Cc1c(Cl)cccc1NC(=S)NC1CCN(Cc2ccccc2)CC1,23.0,5.1,100.0,126.0,.,.,.
